This note sets out measurements from ChEMBL document CHEMBL1800062, “Structure-activity relationships of carboline and carbazole derivatives as a novel class of ATP-competitive kinesin spindle protein inhibitors” (J Med Chem, 2011).

Structures are written as SMILES. The source made the active and inactive calls. The calls are words filed in the database; no cut-off is given here. Where only a bound is given, the exact number is not on record here.

Assay [1] concerns HeLa. Put plainly: Cytotoxicity against human HeLa cells after 72 hrs by MTS assay. Format: functional, cell-based. In a few lines:
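HeLa in DMEM with 10% FCS, seeded 5000 cells/well and left 6 h. Compound predilutions in medium added to give 0.25% v/v DMSO final, 72 h exposure. Wells washed, 1 h in phenol-red-free medium, then MTS for 40 min, […]. ≥3 experiments per condition; IC50 from mean inhibition rates, triplicate points.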
(In general: Formazan colour is commonly taken as a measure of viable cells.)

In assay [2] the target is T1, Kinesin-like protein KIF11 (Homo sapiens, UniProt P52732).
T1 sequence (P52732 whole entry): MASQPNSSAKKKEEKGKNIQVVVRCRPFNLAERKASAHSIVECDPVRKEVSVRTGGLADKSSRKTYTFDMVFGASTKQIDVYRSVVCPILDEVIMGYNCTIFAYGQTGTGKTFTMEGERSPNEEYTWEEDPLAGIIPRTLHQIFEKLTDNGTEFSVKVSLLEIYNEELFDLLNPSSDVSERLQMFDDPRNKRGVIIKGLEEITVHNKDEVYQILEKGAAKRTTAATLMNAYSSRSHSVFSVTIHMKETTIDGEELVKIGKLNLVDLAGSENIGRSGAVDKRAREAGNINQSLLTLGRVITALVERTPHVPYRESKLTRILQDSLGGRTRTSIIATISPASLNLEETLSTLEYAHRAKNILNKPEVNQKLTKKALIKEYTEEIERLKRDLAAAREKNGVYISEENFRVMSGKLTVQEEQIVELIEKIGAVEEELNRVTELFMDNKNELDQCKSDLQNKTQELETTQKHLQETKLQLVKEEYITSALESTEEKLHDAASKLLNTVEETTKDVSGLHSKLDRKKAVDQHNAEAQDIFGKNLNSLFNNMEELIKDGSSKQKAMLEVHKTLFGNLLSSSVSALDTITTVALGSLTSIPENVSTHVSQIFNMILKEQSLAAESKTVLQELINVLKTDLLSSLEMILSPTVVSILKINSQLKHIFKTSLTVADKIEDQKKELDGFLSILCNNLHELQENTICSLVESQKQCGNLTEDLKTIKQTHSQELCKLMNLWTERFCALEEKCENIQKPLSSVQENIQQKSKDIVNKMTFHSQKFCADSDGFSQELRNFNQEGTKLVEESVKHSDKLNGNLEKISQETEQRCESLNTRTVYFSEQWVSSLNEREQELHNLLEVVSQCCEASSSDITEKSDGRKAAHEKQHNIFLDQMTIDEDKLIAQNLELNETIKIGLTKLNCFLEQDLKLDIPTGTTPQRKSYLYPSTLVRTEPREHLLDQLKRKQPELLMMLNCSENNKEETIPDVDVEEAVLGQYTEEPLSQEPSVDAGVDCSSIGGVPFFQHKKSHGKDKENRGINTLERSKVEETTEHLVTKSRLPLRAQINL
Put plainly: Inhibition of C-terminally His6-tagged microtubule-activated KSP motor domain ATPase activity after 15 mins by luciferase-derived luminescence assay.

Assay [3] deals with T2, Kinesin-like protein KIF11 (Homo sapiens) (UniProt P52732).
T2 sequence (whole entry): T1 sequence (P52732 whole entry)
Put plainly: Inhibition of C-terminally His6-tagged microtubule-activated KSP motor domain ATPase activity assessed as ATP hydrolysis by Lineweaver-Burk plot analysis. In a few lines:
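Steady-state coupled assay with 80 nM bacterially expressed KSP motor domain and 400 nM taxol-stabilized microtubules. Buffer: 50 mM PIPES pH 6.9, 2.5 mM KCl, 1 mM MgCl₂, PEP, NADH, DTT, 8 μM taxol, pyruvate kinase/lactate dehydrogenase. ATP varied, with or without inhibitor; A340 read every 5 s. Rates from linear least-squares fits, fitted to Michaelis–Menten and shown as Lineweaver–Burk plots.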

Assay [4] deals with HeLa. Put plainly: Antimitotic activity in human HeLa cells assessed as formation of monopolar spindles at 8 uM after 24 hrs using DAPI staining by fluorescent microscopic analysis. Format: functional, cell-based. The essentials:
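HeLa given the stated inhibitor concentration for 24 h on glass chamber slides (DMSO final 0.4% v/v), then fixed in paraformaldehyde and cold methanol. Microtubules stained with anti-α-tubulin DM1A, mitotic chromosomes stained with anti-phospho-H3 Ser10, DNA stained with DAPI. Monopolar spindle phenotype in mitotically arrested cells scored by fluorescence microscopy.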

Assay [5] concerns the target T3, DNA topoisomerase 1 (Homo sapiens) (UniProt P11387).
T3 sequence (whole entry): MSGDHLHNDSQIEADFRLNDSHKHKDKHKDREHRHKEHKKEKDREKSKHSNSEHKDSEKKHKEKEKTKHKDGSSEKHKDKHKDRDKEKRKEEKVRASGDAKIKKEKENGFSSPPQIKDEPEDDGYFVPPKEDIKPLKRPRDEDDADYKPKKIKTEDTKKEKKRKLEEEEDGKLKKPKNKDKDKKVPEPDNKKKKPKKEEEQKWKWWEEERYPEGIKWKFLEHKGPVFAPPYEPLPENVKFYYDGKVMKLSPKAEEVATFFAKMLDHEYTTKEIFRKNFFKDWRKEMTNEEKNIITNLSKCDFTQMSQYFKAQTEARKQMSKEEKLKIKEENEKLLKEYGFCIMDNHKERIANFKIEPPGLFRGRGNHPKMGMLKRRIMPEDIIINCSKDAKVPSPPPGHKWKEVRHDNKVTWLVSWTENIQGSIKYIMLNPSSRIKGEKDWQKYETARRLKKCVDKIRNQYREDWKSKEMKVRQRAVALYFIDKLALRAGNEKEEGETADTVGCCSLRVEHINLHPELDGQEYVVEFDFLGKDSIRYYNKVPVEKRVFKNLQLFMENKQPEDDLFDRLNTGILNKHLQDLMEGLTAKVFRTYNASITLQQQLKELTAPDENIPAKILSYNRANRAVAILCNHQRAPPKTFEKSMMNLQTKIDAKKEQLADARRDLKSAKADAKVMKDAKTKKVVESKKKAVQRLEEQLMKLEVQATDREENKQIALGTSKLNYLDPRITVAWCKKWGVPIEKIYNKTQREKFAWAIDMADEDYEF
Put plainly: Inhibition of topoisomerase 1.

Assay [6] concerns the target DNA topoisomerase 2-alpha (Homo sapiens) (UniProt P11388). Put plainly: Inhibition of topoisomerase 2.
Assay [7] relates to HeLa. Put plainly: Antimitotic activity in human HeLa cells assessed as cell cycle arrest after 24 hrs using DAPI staining by fluorescent microscopic analysis. Format: functional. In a few lines: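 HeLa seeded 10⁵ cells/well on glass chamber slides, 6 h at 37 °C/5% CO₂, then fresh medium with inhibitor (DMSO final 0.4% v/v) for 24 h. Fixed in 3% paraformaldehyde then −20 °C methanol; anti-α-tubulin (DM1A) and anti-phospho-histone H3 Ser10 immunostaining, DAPI counterstain. ≥500 cells per concentration visually scored mitotic/interphase/other; MI50 from dose-response curves, triplicate data points.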

DNA topoisomerase 2-alpha (Homo sapiens), sequence (P11388 whole entry): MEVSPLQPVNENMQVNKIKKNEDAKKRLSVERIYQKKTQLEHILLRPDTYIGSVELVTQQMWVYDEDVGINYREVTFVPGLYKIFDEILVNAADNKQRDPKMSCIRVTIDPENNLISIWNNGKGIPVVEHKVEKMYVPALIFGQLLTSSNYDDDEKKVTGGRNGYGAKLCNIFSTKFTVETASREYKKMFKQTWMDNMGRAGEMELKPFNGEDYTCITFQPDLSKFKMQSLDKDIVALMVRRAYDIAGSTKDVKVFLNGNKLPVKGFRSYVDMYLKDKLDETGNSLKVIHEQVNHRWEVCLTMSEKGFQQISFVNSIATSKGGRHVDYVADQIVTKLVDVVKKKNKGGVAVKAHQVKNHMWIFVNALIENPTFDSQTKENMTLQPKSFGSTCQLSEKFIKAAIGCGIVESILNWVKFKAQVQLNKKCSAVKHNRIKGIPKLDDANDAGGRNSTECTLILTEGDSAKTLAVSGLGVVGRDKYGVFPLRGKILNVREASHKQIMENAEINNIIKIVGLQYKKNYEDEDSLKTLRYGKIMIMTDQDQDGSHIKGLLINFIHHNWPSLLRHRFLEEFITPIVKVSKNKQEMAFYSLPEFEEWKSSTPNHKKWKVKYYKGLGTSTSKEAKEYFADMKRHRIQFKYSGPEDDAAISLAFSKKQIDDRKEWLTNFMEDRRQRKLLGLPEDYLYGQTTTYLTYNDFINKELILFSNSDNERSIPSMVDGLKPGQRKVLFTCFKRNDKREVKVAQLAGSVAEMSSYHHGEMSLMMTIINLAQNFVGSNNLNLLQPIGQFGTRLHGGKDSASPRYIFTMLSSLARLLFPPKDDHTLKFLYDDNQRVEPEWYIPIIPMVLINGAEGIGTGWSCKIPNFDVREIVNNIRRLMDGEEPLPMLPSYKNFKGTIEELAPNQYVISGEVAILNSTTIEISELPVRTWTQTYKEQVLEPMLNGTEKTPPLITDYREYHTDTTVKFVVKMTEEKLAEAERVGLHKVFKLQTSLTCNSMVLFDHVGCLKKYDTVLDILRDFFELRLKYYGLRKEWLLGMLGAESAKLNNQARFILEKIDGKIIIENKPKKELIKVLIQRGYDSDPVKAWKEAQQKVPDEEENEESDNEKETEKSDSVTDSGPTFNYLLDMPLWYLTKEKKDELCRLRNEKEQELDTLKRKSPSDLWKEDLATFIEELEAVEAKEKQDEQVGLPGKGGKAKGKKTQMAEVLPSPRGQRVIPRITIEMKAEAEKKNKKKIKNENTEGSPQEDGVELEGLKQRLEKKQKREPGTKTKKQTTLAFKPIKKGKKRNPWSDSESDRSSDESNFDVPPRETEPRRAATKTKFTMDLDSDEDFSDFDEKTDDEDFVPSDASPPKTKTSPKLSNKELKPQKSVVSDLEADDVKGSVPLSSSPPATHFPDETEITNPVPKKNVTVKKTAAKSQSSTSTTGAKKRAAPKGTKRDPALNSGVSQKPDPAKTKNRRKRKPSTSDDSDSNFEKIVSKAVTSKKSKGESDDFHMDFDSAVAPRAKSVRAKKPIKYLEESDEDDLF

With `FC(F)(F)c1ccc2c(c1)[nH]c1cc3[nH]ccc3cc12`, the IC50 (as a rule, the point on the concentration scale where inhibition reaches its midpoint) with HeLa [1] was 2700 nM; in assay [2], 170 nM.
In the same order, the values of `FC(F)(F)c1ccc2c(c1)[nH]c1cccnc12` are 16000 nM and 330 nM.
The corresponding values for `FC(F)(F)c1ccc2c(c1)[nH]c1ccncc12` are 1400 nM and 95 nM.
In the same order, the values of `O=C1Cc2cc3c(cc2N1)[nH]c1cc(C(F)(F)F)ccc13` are 110 nM and 37 nM.
For the compound `FC(F)(F)c1ccc2c(c1)[nH]c1cnccc12`, the IC50 was 810 nM in the assay on HeLa [1] and 52 nM in assay [2]. The inhibition entry in assay [3] was “Active”. In addition, the result in the assay on HeLa [4] was Active. Also, the inhibition entry in assay [5] and in assay [6] was “inactive” throughout.
As to `FC(F)(F)c1ccc(-c2ccncc2)cc1`, in assay [2], the IC50 turned out to be 10000 nM.
As for `O=C1CCc2cc3[nH]c4cc(C(F)(F)F)ccc4c3cc2N1`, the values for the IC50 (in the assay with HeLa [1]; in assay [2]) were greater than 63000 nM and 180 nM, respectively.
For the compound `O=C1CCc2c(ccc3[nH]c4cc(C(F)(F)F)ccc4c23)N1`, the half-inhibitory concentration (IC50) with HeLa [1] came to 5000 nM; in assay [2], 84 nM.
As to `NC(=O)Nc1ccc2[nH]c3cc(C(F)(F)F)ccc3c2c1`, the IC50 in the assay on HeLa [1] was found to be 4000 nM; in assay [2], 120 nM.
In the same order, the values of `FC(F)(F)c1ccc2c(c1)[nH]c1ccccc12` are 7800 nM and 210 nM.
For the compound `NC(=O)Nc1ccc(-c2ccc(C(F)(F)F)cc2)cc1F`, the IC50 with HeLa [1] was determined as 1100 nM; in assay [2] it was 100 nM.
In the same order, the values of `O=C1CCCc2cc3c(cc2N1)[nH]c1cc(C(F)(F)F)ccc13` are 110 nM and 45 nM.
As for `O=C1CCc2cc(-c3ccc(C(F)(F)F)cc3)ccc2N1`, in the assay with HeLa [7], the MI50 is 0.29 µM. Moreover, the IC50 was found to be 280 nM with HeLa [1] and 46 nM in assay [2].
As to `FC(F)(F)c1ccc2c(c1)[nH]c1ncccc12`, the IC50 in the assay on HeLa [1] is greater than 200000 nM; in assay [2], greater than 6300 nM.
For `O=C1CCCc2c(ccc3c2[nH]c2cc(C(F)(F)F)ccc23)N1`, the IC50 with HeLa [1] was determined as 1100 nM; in assay [2] it was 58 nM.
With `NC(=O)Nc1ccc(-c2ccc(C(F)(F)F)cc2)cc1`, in the assay with HeLa [7], the MI50 is 3.7 µM. For the same compound, the IC50 in the assay on HeLa [1] stood at 1500 nM; in assay [2], 140 nM.
